Measurements from ChEMBL document CHEMBL3351861, “New synthetic sulfone derivatives inhibit growth, adhesion and the leucine arylamidase APE2 gene expression of Candida albicans in vitro” (2015).

How the values were obtained:
Candida albicans [1] = assay: Antifungal activity against Candida albicans CAI4 expressing delta-cph1 gene assessed as growth inhibition at 1 ug/ml by CLSI M27-A3 method; assay type: functional; conditions: read-out: GI
Procedure, shortened: (§1)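 CLSI M27-A3 broth microdilution in RPMI, read after 48 h. Strains pre-grown 18 h in YEPD at 30°C. Final inoculum 0.5×10^2–2.5×10^3 cells/ml. Two-fold dilutions in RPMI came from a 1600 µg/ml stock in water with 9% DMSO; final DMSO was 0.09%. OD405 read, % inhibition = 100 − (CTW−SCW)/(GCW−SCW). Triplicate on three occasions, mean±SD.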

Candida albicans [2] = assay: Inhibition of cell adhesion of compound pre-treated Candida albicans CAI4 expressing delta-cph1 gene to human Caco2 cells assessed as cell adhesion level at 16 ug/ml pre-incubated by colony counting method (reference value: 1.6 +/- 0.65%); set-up: scale not given: the % may be the effect or the level left
Candida albicans [3] = assay: Antifungal activity against Candida albicans CAI4 expressing delta-cph1 (CPH1) gene assessed as growth inhibition at 16 ug/ml by CLSI M27-A3 method; assay type: functional; conditions: read-out: GI; procedure, shortened: as §1
Candida albicans [4] = assay: Antifungal activity against Candida albicans CAI4 expressing delta-cph1/delta-efg1 gene assessed as growth inhibition at 1 ug/ml by CLSI M27-A3 method; assay type: functional; conditions: read-out: GI; procedure, shortened: as §1
Candida albicans [5] = assay: Antifungal activity against Candida albicans CAI4 expressing delta-cph1 (CPH1) gene assessed as growth inhibition at 0.25 ug/ml by CLSI M27-A3 method; assay type: functional; conditions: read-out: GI; procedure, shortened: as §1
Candida albicans [6] = assay: Antifungal activity against Candida albicans CAI4 expressing delta-cph1/delta-efg1 (EFG1) gene assessed as growth inhibition at 8 ug/ml by CLSI M27-A3 method; assay type: functional; conditions: read-out: GI; procedure, shortened: as §1
Candida albicans [7] = assay: Reduction in APE2 gene expression in compound pre-treated Candida albicans CAI4 expressing delta-efg1 gene grown on human Caco2 cells monolayer at 16 ug/ml pre-treated for 2 hrs measured after 6 hrs by RT-PCR method; assay type: functional, Caco-2
Procedure, shortened: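 Caco-2 was seeded at 1.2×10^5 cells/ml in EMEM (10% FCS, 1 mM pyruvate, no antibiotics) for 18 h at 37°C, 5% CO2. Yeast (10^4 cfu/ml) was pre-incubated 2 h in RPMI with 16 µg/ml sulfone, washed, resuspended in RPMI and inoculated onto the monolayer at 37°C. APE2 mRNA was measured by SYBR qPCR against ACT1 (2^-ΔΔCt, 90028 calibrator), in triplicate.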

Candida albicans [8] = assay: Inhibition of cell adhesion of compound pre-treated Candida albicans CAI4 expressing delta-cph1/delta-efg1 (EFG1) gene to human Caco2 cells assessed as cell adhesion level at 8 ug/ml pre-incubated for 18 hrs by colony counting method (reference value: 1.24 +/- 1.06%); assay type: functional, Caco-2; set-up: scale not given: the % may be the effect or the level left
Candida albicans [9] = assay: Inhibition of cell adhesion of compound pre-treated Candida albicans CAI4 expressing delta-efg1 (EFG1) gene to human Caco2 cells assessed as cell adhesion level at 2 ug/ml pre-incubated for 18 hrs by colony counting method (reference value: 2.6 +/- 2.33%); assay type: functional, Caco-2; set-up: scale not given: the % may be the effect or the level left
Candida albicans [10] = assay: Antifungal activity against Candida albicans CAI4 expressing delta-cph1/delta-efg1 gene assessed as growth inhibition at 4 ug/ml by CLSI M27-A3 method; assay type: functional; conditions: read-out: GI; procedure, shortened: as §1
Candida albicans [11] = assay: Inhibition of cell adhesion of compound pre-treated Candida albicans CAI4 expressing delta-efg1/delta-cph1 gene to human Caco2 cells assessed as cell adhesion level at 4 ug/ml pre-incubated for 18 hrs by colony counting method (reference value: 1.22 +/- 0.78%); assay type: functional, Caco-2; set-up: scale not given: the % may be the effect or the level left
Candida albicans [12] = assay: Reduction in APE2 gene expression in compound pre-treated Candida albicans CAI4 expressing delta-efg1 (EFG1) gene grown under YEPD medium at 16 ug/ml pre-treated for 2 hrs measured after 18 hrs by RT-PCR method; assay type: functional
Procedure, shortened: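 YEPD-grown yeast (18 h, 30°C) washed and held at 10^4 cfu/ml in YEPD with 16 µg/ml sulfone for 2 h. Cells were then washed and regrown 18 h at 30°C in YEPD. Total RNA was reverse-transcribed and SYBR Green qPCR run (250 nM primers, 60 ng cDNA, 45 cycles). APE2 was normalized to ACT1 by 2^-ΔΔCt with strain 90028 as calibrator. Done in triplicate on three occasions.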

Candida albicans [13] = assay: Inhibition of cell adhesion of compound pre-treated Candida albicans SC5314 to human Caco2 cells assessed as cell adhesion level at 8 ug/ml pre-incubated for 2 hrs by colony counting method (reference value: 1.1 +/- 1.1%); set-up: scale not given: the % may be the effect or the level left
Candida albicans [14] = assay: Antifungal activity against Candida albicans CAI4 expressing delta-cph1 (CPH1) gene assessed as growth inhibition at 8 ug/ml by CLSI M27-A3 method; assay type: functional; conditions: read-out: GI; procedure, shortened: as §1
Candida albicans [15] = assay: Antifungal activity against Candida albicans CAI4 expressing delta-cph1 gene assessed as growth inhibition at 4 ug/ml by CLSI M27-A3 method; assay type: functional; conditions: read-out: GI; procedure, shortened: as §1
Candida albicans [16] = assay: Antifungal activity against Candida albicans CAI4 expressing delta-cph1 (CPH1) gene assessed as growth inhibition at 2 ug/ml by CLSI M27-A3 method; assay type: functional; conditions: read-out: GI; procedure, shortened: as §1
Candida albicans [17] = assay: Inhibition of cell adhesion of compound pre-treated Candida albicans CAI4 expressing delta-efg1 gene to human Caco2 cells assessed as cell adhesion level at 4 ug/ml pre-incubated for 18 hrs by colony counting method (reference value: 2.1 +/- 3.52%); assay type: functional, Caco-2; set-up: scale not given: the % may be the effect or the level left
Candida albicans [18] = assay: Antifungal activity against Candida albicans CAI4 expressing delta-efg1 (EFG1) gene assessed as growth inhibition at 4 ug/ml by CLSI M27-A3 method; assay type: functional; conditions: read-out: GI; procedure, shortened: as §1
Candida albicans [19] = assay: Increase in APE2 gene expression in compound pre-treated Candida albicans CAI4 expressing delta-cph1/delta-efg1 gene grown on human Caco2 cells monolayer at 16 ug/ml pre-treated for 2 hrs measured after 18 hrs by RT-PCR method; assay type: functional, Caco-2
Procedure, shortened: (§2)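 Blastoconidia are pre-incubated 2 h with 16 µg/ml sulfone in RPMI. They are then washed, resuspended in RPMI and placed on Caco-2 monolayers at 37°C, with RNA taken at 6 or 18 h. Real-time RT-PCR uses SYBR Green with 250 nM primers and 60 ng cDNA: 95°C 15 min, then 45 cycles of 94°C 15 s and 60°C 1 min, plus a melt curve. APE2 is normalized to ACT1 by 2^-ΔΔCt with 90028 as calibrator; three experiments.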

Candida albicans [20] = assay: Antifungal activity against Candida albicans CAI4 expressing delta-efg1 gene assessed as growth inhibition at 0.5 ug/ml by CLSI M27-A3 method; assay type: functional; conditions: read-out: GI; procedure, shortened: as §1
Candida albicans [21] = assay: Reduction in APE2 gene expression in compound pre-treated Candida albicans 90028 grown on human Caco2 cells monolayer at 16 ug/ml pre-treated for 2 hrs measured after 6 hrs by RT-PCR method; assay type: functional, Caco-2; procedure, shortened: as §2
Candida albicans [22] = assay: Reduction in APE2 gene expression in compound pre-treated Candida albicans CAI4 expressing delta-cph1/delta-efg1 gene grown on human Caco2 cells monolayer at 16 ug/ml pre-treated for 2 hrs measured after 6 hrs by RT-PCR method; assay type: functional, Caco-2; procedure, shortened: as §2
Candida albicans [23] = assay: Inhibition of cell adhesion of compound pre-treated Candida albicans CAI4 expressing delta-efg1 (EFG1) gene to human Caco2 cells assessed as cell adhesion level at 8 ug/ml pre-incubated for 18 hrs by colony counting method (reference value: 2.6 +/- 2.33%); assay type: functional, Caco-2; set-up: scale not given: the % may be the effect or the level left

| SMILES | inhibition of growth at 1 µg/mL (Candida albicans [1]) [%] | Activity (Candida albicans [2]) [%] | inhibition of growth at 16 µg/mL (Candida albicans [3]) [%] | inhibition of growth at 1 µg/mL (Candida albicans [4]) [%] | inhibition of growth at 0.25 µg/mL (Candida albicans [5]) [%] | inhibition of growth at 8 µg/mL (Candida albicans [6]) [%] | Activity (Candida albicans [8]) [%] | inhibition of growth at 4 µg/mL (Candida albicans [10]) [%] | Activity (Candida albicans [11]) [%] | Activity (Candida albicans [13]) [%] | inhibition of growth at 8 µg/mL (Candida albicans [14]) [%] | inhibition of growth at 4 µg/mL (Candida albicans [15]) [%] | inhibition of growth at 2 µg/mL (Candida albicans [16]) [%] | Activity (Candida albicans [17]) [%] | inhibition of growth at 4 µg/mL (Candida albicans [18]) [%] | inhibition of growth at 0.5 µg/mL (Candida albicans [20]) [%] | Activity (Candida albicans [23]) [%] | other results |
| --- | --- | --- | --- | --- | --- | --- | --- | --- | --- | --- | --- | --- | --- | --- | --- | --- | --- | --- |
| NNc1ccc(S(=O)(=O)C(Cl)(Br)Br)cc1[N+](=O)[O-] | 99.8 | 0.37 | 99.8 | 100 | 98.6 | 99.4 | 0.75 | 100 | 2.74 | 0.45 | 99.7 | 100 | 99.3 | 0.69 | 99.3 | 97.9 |  | fold change (FC) (Candida albicans [7]): 10.27; Activity (Candida albicans [9]): 0.51%; ΔCt (Candida albicans [12]): 3.44; fold change (FC) (Candida albicans [19]): 1.38; ΔCt (Candida albicans [21]): 7.44; fold change (FC) (Candida albicans [22]): 10.26 |
| O=[N+]([O-])c1cc(S(=O)(=O)C(Cl)Cl)ccc1Cl | 99.3 | 1.03 | 99.4 | 99.1 | 91.8 | 99.3 | 2.24 | 99.2 | 0.36 |  | 99.4 | 99.1 | 98.6 | 0.97 | 98.5 | 99.4 | 1.18 |  |
| O=[N+]([O-])c1cc(S(=O)(=O)C(Cl)(Cl)Br)ccc1Cl | 97.8 | 0.56 | 99.8 | 98.8 | 96.7 | 99.8 | 1.26 | 99 | 1.02 | 0.36 | 99.8 | 98.7 | 99.2 | 1.14 | 99.3 | 98.7 | 1.13 |  |
